The results in this text go back to ChEMBL document CHEMBL3593222, “6-Phenoxy-2-phenylbenzoxazoles, novel inhibitors of receptor for advanced glycation end products (RAGE)” (Bioorg Med Chem, 2015).

As usually defined, the inhibition is the change of the read-out against control, counted positive when it falls.

A short description of data set [1]: Solubility of the compound in water. The format is physicochemical. The conditions noted are these: buffer.
Data set [2] deals with HT-22. The experiment in a line: (§1) Cytotoxicity against mouse HT22 cells assessed as cell viability at 10 uM after 18 hrs by MTT assay. The note with it: ht-22, 18 h, 10 µM. The format is cell-based. Summed up: (§2)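 HT22 cells were grown in DMEM with 10% FBS and penicillin/streptomycin at 37 °C in 5% CO2, and seeded at 5000 cells/well. Next day they were exposed to 10 µM compound for 18 h. MTT was then added for 3 h, formazan dissolved in acidic 2-propanol, and OD read at 570 nm. Viability is blank-corrected absorbance relative to control. Run in triplicate.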
For orientation: Tetrazolium assays rely on reduction of a dye to a coloured formazan, in cell work by metabolically active cells.

Data set [3] has as its target Advanced glycosylation end product-specific receptor (Homo sapiens) (UniProt Q15109). The experiment in a line: Inhibition of human RAGE-amyloid beta-42 interaction at 4 uM preincubated for 30 mins measured after 1 hr by FRET assay relative to control. Summed up:
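Biotinylated human RAGE (2.5 µg) was premixed with 200 ng Cy3-streptavidin in PBS for 30 min at rt. Aβ42-FITC (50 µL of 40 nM) and compound (50 µL of 4 µM) were then added, in 200 µL final volume with 0.1% DMSO. Fluorescence was read 1 h later. FRET efficiency was computed from donor emission with and without acceptor, and percent inhibition was taken against vehicle. Triplicate.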

Data set [4] in a line: as §1. Type of data set: cell-based, HT-22. The conditions noted are these: HT22 cells, read-out: Activity. Summed up: as §2
Data set [5] has as its system Mus musculus. The experiment in a line: Antialzheimer activity in APPsw/PS1 transgenic mouse assessed as reduction of total amyloid beta 1-42 level in brain homogenates at 50 mg/kg, po administered every 2 days for 4 weeks by ELISA. Type of data set: functional, organism-based. In outline: (§3)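 Male APPsw/PS1 mice, 34 weeks old (n = 4–5), dosed by gavage at 50 mg/kg every 2 days for 4 weeks. Total Aβ1–40 and Aβ1–42 were measured by ELISA kit. Results given as mean ± SD.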
(In general: ELISA stands for enzyme-linked immunosorbent assay.)

Data set [6] deals with HT-22. Briefly: Neuroprotective activity in mouse HT22 cells assessed as inhibition of amyloid beta-induced cytotoxicity by measuring cell viability at 10 uM after 18 hrs by MTT assay. The note with it: HT-22, 18 h. Type of data set: functional. Summed up: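 Aβ peptide was pretreated in HFIP, dried to a film, redissolved in DMSO, and aggregated at 200 µM in PBS for 24 h at 4 °C. HT22 cells (5000/well) were exposed the next day to 2 µM aggregated Aβ plus 10 µM compound for 18 h. Viability was read by MTT at 570 nm, and percent inhibition was calculated against Aβ with vehicle. Triplicate.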

Data set [7] has as its system Mus musculus. The experiment in a line: Toxicity in APPsw/PS1 transgenic mouse at 50 mg/kg, po administered every 2 days for 4 weeks. Type of data set: organism-based. The conditions noted are these: in vivo.
Data set [8] has as its system Mus musculus. The experiment in a line: Antialzheimer activity in APPsw/PS1 transgenic mouse assessed as reduction of total amyloid beta 1-40 level in brain homogenates at 50 mg/kg, po administered every 2 days for 4 weeks by ELISA.
The subject of data set [9] is Mus musculus. Briefly: Antialzheimer activity in APPsw/PS1 transgenic mouse assessed as reduction of total amyloid beta 1-40 level in brain homogenates at 50 mg/kg, po administered every 2 days for 4 weeks by ELISA. Type of data set: functional, organism-based. Summed up:
as §3

In data set [10] the test system is Mus musculus. The experiment in a line: Antialzheimer activity in APPsw/PS1 transgenic mouse assessed as reduction of total amyloid beta 1-42 level in brain homogenates at 50 mg/kg, po administered every 2 days for 4 weeks by ELISA.

The source made the active and inactive calls. No cut-off for these calls is given here.

Chain of Advanced glycosylation end product-specific receptor (Homo sapiens) (Q15109 whole entry): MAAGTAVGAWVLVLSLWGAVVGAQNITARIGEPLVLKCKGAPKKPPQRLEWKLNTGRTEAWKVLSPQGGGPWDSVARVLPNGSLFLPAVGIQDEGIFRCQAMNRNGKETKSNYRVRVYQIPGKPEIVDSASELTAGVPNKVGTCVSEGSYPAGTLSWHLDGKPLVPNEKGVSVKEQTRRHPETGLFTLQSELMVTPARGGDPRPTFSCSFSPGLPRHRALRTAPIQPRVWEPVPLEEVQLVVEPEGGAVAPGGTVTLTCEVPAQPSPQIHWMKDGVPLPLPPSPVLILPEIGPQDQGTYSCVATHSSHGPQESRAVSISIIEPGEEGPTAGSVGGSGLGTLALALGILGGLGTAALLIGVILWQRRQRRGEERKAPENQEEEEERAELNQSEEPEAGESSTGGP

As for `Clc1ccc(Oc2ccc3nc(-c4ccc(OCCCN5CCN(c6ccccc6)CC5)cc4)oc3c2)cc1`, the solubility entry in [1] is recorded as “Insoluble”. The Activity result in data set [2] is listed as “Non-toxic”. In addition, in data set [3], the inhibition result was “inactive”.

With `Clc1ccc(Oc2ccc3nc(-c4ccc(OCCCN5CCC(c6ccccc6)CC5)cc4)oc3c2)cc1`, the solubility entry in data set [1] is listed as “Insoluble”. Besides, the Activity entry in data set [2] is on record as “Non-toxic”. The inhibition entry in [3] is “inactive”.

Regarding `Clc1ccc(Oc2ccc3nc(-c4ccc(OCC5CCN(Cc6ccccc6)CC5)cc4)oc3c2)cc1`, in [1], the solubility result is given as “Insoluble”. Besides, the viability at 18 h, 10 µM in [4] is 82.4%. Moreover, the inhibition in data set [3] is 5.1%.

Regarding `CC(C)(C)OC(=O)N1CCN(CCCOc2ccc(-c3nc4ccc(Oc5ccc(Cl)cc5)cc4o3)cc2)CC1`, the result in [5], in data set [8], in data set [9] and in data set [10] was Active. For the same compound, in [6], the inhibition at 10 µM was determined as 65%. Further, the Activity entry in data set [7] and in data set [2] was “Non-toxic” throughout. In data set [3], this compound gave an inhibition of 40%.

With `Clc1ccc(Oc2ccc3nc(-c4ccc(OCCCN5CCN(c6ncccn6)CC5)cc4)oc3c2)cc1`, the solubility entry in data set [1] is given as “Insoluble”. The viability at 18 h, 10 µM in data set [4] is 25.1%. In data set [3], the inhibition came out at 25.1%.
